Screening data deposited in PubChem by several laboratories.
A selection: hits, their analogues and other compounds. The true share with any hit is near 3.2%.
DAX1 inh-1 – blocks DAX1 repression of SF-1 activated StAR promoter; HEK293T StAR-luciferase reporter, SF-1/DAX-1 repression relief; inhibition, % at 6.8 µM; 370,000 tested, 1.1% active;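 active means inhibition above the mean over all tested compounds plus 3 SD, cut at about 3.6% in these data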;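 further: 0% = DAX-1 cells with DMSO and 100% = cells lacking DAX-1 with DMSO; higher inhibition means more luminescence from relief of DAX-1 repression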
DAX1 inh-2 – inhibitors of human orphan nuclear receptor DAX1 (NR0B1); 340,000 tested, 0.99% active; HEK293 Gal4-DAX1 luciferase reporter, luminescence; AID 504766; P51843; inhibition, % at 6.75 µM;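 active means inhibition above the mean over all tested compounds plus 3 SD, cut at about 4.2% in these data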;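 further: 0% = DAX1-transfected cells with DMSO and 100% = empty-vector control cells with DMSO; inhibition shows as a rise in luminescence from relieved DAX1 repression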
Target sequence (P51843 207-470 limits assumed): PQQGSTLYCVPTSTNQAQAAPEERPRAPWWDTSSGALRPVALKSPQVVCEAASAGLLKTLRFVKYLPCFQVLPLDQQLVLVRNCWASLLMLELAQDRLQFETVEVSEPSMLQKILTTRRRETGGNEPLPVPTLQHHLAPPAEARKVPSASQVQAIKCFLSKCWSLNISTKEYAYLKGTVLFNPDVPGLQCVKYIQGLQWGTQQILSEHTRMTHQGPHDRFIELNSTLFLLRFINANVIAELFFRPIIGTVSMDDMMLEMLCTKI
NR2E3 ag-1 – agonists of human nuclear receptor NR2E3. Q9Y5X4. GST-NR2E3/biotin-RetCOR TR-FRET, 1536-well. inhibition of corepressor binding, % at 4.78 µM. 320,000 tested, 0.12% active;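 active means percent inhibition above the cutoff of mean plus 3 SD of all tested compounds, set per screening campaign, cut at about 20% in these data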;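 further: 0% = DMSO wells and 100% = biotin wells as full block of FRET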
Target sequence (Q9Y5X4 whole entry, looked up): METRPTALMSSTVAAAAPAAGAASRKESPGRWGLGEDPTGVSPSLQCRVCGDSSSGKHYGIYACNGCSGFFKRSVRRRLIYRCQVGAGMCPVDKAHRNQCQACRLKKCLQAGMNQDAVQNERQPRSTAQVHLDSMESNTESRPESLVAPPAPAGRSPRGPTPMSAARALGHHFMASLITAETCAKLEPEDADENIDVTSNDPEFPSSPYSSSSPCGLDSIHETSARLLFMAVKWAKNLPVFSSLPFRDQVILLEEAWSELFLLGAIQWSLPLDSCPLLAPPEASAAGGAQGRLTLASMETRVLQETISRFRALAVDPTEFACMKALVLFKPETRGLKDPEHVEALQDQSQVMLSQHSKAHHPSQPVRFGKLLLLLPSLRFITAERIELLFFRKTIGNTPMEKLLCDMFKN
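Material: NR2E3–RetCOR corepressor complex / Amount: 1.35 nM GST-NR2E3 / Medium: Tris pH 7.5 / Compound: single nominal compound dose of 4.8 µM / Incubation: 5 h at 4 °C / Technique: TR-FRET, Eu(K)-anti-GST donor, streptavidin-D2 acceptor, ex 340, em 617/671 nm / Read-out basis: percent loss of FRET ratio relative to control wells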
SMARCA2 act – activators of SMARCA2 function; MG213 cells, MMTV-luciferase reporter, dexamethasone, overnight; activation, % at 9.1 µM; 370,000 tested, 1% active; AID 652017; in the data active means activation above about 7.8%;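 further: 0% = vehicle wells and 100% = reference activator wells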
JMJD2C inh – blocks human GASC-1 demethylase activity; GST-JMJD2C(1-420) H3K9me3 demethylation, DELFIA europium; inhibition, % at 2.35 µM; 330,000 tested, 0.069% active; AID 2099;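 active means more than half of a compound's replicate wells show inhibition beyond 50%, single wells judged on their own value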;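 further: signal counts dimethyl H3K9 product captured on neutravidin plate; 0% = median of DMSO wells and 100% = 0.3 times that DMSO median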
NR2E3 ag-2 – human photoreceptor-specific nuclear receptor agonism; Q9Y5X4; CHO-S Gal4-NCOR/VP16-NR2E3 two-hybrid, luciferase; inhibition of corepressor binding, % at 3.98 µM; 360,000 tested, 0.35% active;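 active means inhibition above the mean of all tested compounds plus 3 SD, cut at about 70% in these data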;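 further: 0% = DMSO with NR2E3 transfected cells and 100% = cells lacking NR2E3 construct; higher means lower luciferase signal from less NR2E3 corepressor binding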
DAX1 conf – confirmation of human DAX1 (NR0B1) inhibitors. shares compounds with DAX1 inh-1. HEK293T StAR-promoter luciferase reporter, SF-1/DAX-1 repression. inhibition, % at 6.8 µM. 2,400 tested, 87% active;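 active means inhibition above the average of every tested compound plus 3 SD, cut at about 3.8% in these data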;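 further: 0% = DAX-1 cells with DMSO and 100% = no DAX-1 control cells with DMSO; active compounds raise luminescence by relieving repression of the StAR reporter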
SF1 mutant ctr – counter-screen for DAX1 inhibitors: nonselective inhibitors with SF-1 AF2 mutant; shares compounds with DAX1 inh-1; HEK293 StAR-luciferase, luminescence; inhibition, % at 6.8 µM; 2,400 tested, 78% active; AID 652136;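 active means inhibition above the mean of all tested compounds plus 3 SD, cut at about 3% in these data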;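 further: 0% = DAX-1 transfected cells with DMSO and 100% = cells without DAX-1 with DMSO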
* = called active by the depositor.

What do the screens show for `CC(=O)OCC(=O)Nc1ccc(N=Nc2ccccc2)cc1`?
DAX1 inh-1: 4.8*; DAX1 inh-2: 0; NR2E3 ag-1: 1; SMARCA2 act: 4; JMJD2C inh: 0; NR2E3 ag-2: -151; DAX1 conf: 10*; SF1 mutant ctr: 6.0*

How did CCOC(=O)c1c(C)oc2c1c(CN1CCN(CCO)CC1)c(O)c1ccccc12 do in these assays?
DAX1 inh-1: 4.8*; DAX1 inh-2: 1; SMARCA2 act: -1; NR2E3 ag-2: -163; DAX1 conf: 4.2*; SF1 mutant ctr: 3.7*

What do the screens show for `Cn1c(Cc2cccs2)nnc1SCC(=O)Nc1ccc(OCc2ccccc2)cc1`?
DAX1 inh-1: 2; SMARCA2 act: 7

How did COc1ccc2nc(Nc3ccccc3OC)sc2c1 do in these assays?
DAX1 inh-1: 6.4*; DAX1 inh-2: 0; NR2E3 ag-1: -2; SMARCA2 act: 3; JMJD2C inh: 7; NR2E3 ag-2: -101; DAX1 conf: 17*; SF1 mutant ctr: 10*

How did Cc1ccc2c(c1)N(CCCC(=O)N(C)Cc1ccccc1Cl)C(=O)CO2 do in these assays?
DAX1 inh-1: -1; SMARCA2 act: 0

Results for O=C(NCCc1ccccc1)OCc1cn(-c2ccc(F)cc2)nn1 ?
DAX1 inh-1: 0; SMARCA2 act: -2

How did CSc1ccc(-c2nc(CSCC(=O)NCCCN3CCCC3=O)c(C)o2)cc1 do in these assays?
DAX1 inh-1: -1; DAX1 inh-2: 0; NR2E3 ag-1: 1; SMARCA2 act: -5; JMJD2C inh: -2; NR2E3 ag-2: 32

Results for CC1(c2nnnn2Cc2ccccc2)CCCC(=O)N1Cc1cccs1 (stereo not given) ?
DAX1 inh-1: -1; SMARCA2 act: 1

Results for CC(C)CNC(=O)OCc1cn(Cc2ccc(Cl)cc2)nn1 ?
DAX1 inh-1: -1; SMARCA2 act: -2

How did Cc1ccc2nc(CSc3nc(C)ccc3C#N)[nH]c2c1 do in these assays?
DAX1 inh-1: 6.0*; DAX1 inh-2: 0; NR2E3 ag-1: 5; SMARCA2 act: -4; JMJD2C inh: 9; NR2E3 ag-2: -148; DAX1 conf: 16*; SF1 mutant ctr: 6.2*

What do the screens show for `COC(=O)c1cc(-c2ccc(C)cc2)c(=O)n2c1CCC2`?
DAX1 inh-1: -2; SMARCA2 act: -3

What do the screens show for `COc1cc(NC(=O)C2CCCN(S(=O)(=O)c3ccccc3[N+](=O)[O-])C2)cc(OC)c1` (stereo not given)?
DAX1 inh-1: -1; SMARCA2 act: -1

Results for CC(=O)Nc1ccc(SCc2csc(C)n2)cc1 ?
DAX1 inh-1: 0; DAX1 inh-2: 2; NR2E3 ag-1: 5; SMARCA2 act: 0; JMJD2C inh: -1; NR2E3 ag-2: -20

Results for Cc1ccc(N=C/C(C(=O)C(F)(F)F)=C(\O)c2cccs2)cc1 ?
DAX1 inh-1: 4.5*; DAX1 inh-2: -3; NR2E3 ag-1: 2; SMARCA2 act: 4; JMJD2C inh: -7; NR2E3 ag-2: -114; DAX1 conf: 18*; SF1 mutant ctr: 6.2*

What do the screens show for `O=C(CCS(=O)(=O)c1cc2c(cc1Br)CCN2C(=O)C1CC1)N1CCN(c2ccccn2)CC1`?
DAX1 inh-1: -1; SMARCA2 act: 0

Results for Cc1c(C(C)c2ccccc2O)c2ccccc2n1C (stereo not given) ?
DAX1 inh-1: -1; SMARCA2 act: -4

How did O=C(Nc1nc2ccccc2s1)c1ccc(F)cc1 do in these assays?
DAX1 inh-1: 4.7*; DAX1 inh-2: 2; NR2E3 ag-1: 0; SMARCA2 act: 2; JMJD2C inh: -2; NR2E3 ag-2: -180; DAX1 conf: 8.0*; SF1 mutant ctr: 4.3*

Results for COc1cc(C)ccc1OCc1cc(C(=O)NCc2ccncc2)no1 ?
DAX1 inh-1: 4.7*; DAX1 inh-2: 1; NR2E3 ag-1: 0; SMARCA2 act: 7; JMJD2C inh: 4; NR2E3 ag-2: -34; DAX1 conf: 5.3*; SF1 mutant ctr: 3.0*

Results for O=C(Nc1ccc(Cl)cc1)OC[C@@H]1CSCCS(=O)(=O)N1 ?
DAX1 inh-1: 5.0*; SMARCA2 act: 1; DAX1 conf: 2; SF1 mutant ctr: 0

How did C=CCOc1ccc(/C=C/C(=O)OCC(=O)N2CCN(C(C)=O)CC2)cc1 do in these assays?
DAX1 inh-1: -1; DAX1 inh-2: 1; SMARCA2 act: 1; JMJD2C inh: -1; NR2E3 ag-2: -9

Results for COC(=O)[C@]12C[C@H](CC(=O)N3CCCCC3)C(=O)N(CCc3ccc(OC)c(OC)c3)C1=C[C@H](C(C)C)O[C@@H]2C1CC1 ?
DAX1 inh-1: 0; SMARCA2 act: -1

Results for O=C(Nc1ccc2[nH]c(=S)sc2c1)Nc1ccccc1F ?
DAX1 inh-1: 2; DAX1 inh-2: 1; NR2E3 ag-1: 0; SMARCA2 act: 3; JMJD2C inh: -4; NR2E3 ag-2: -143

What do the screens show for `O=C(Nc1ccccn1)c1ccc2c(=O)n3c(nc2c1)CCCCC3`?
DAX1 inh-1: 6.2*; DAX1 inh-2: -1; NR2E3 ag-1: 8; SMARCA2 act: 0; JMJD2C inh: 1; NR2E3 ag-2: -81; DAX1 conf: 7.7*; SF1 mutant ctr: 3.8*

Results for Cn1c(/N=C(\N)c2ccccc2)nc2ccccc21 ?
DAX1 inh-1: 8.4*; DAX1 inh-2: 4.5*; SMARCA2 act: 6; NR2E3 ag-2: -65; DAX1 conf: 13*; SF1 mutant ctr: 9.9*

Results for O=S(=O)(Nc1cccc(-c2ccc(N3CCCCCC3)nn2)c1)c1ccccc1F ?
DAX1 inh-1: 5.8*; DAX1 inh-2: 1; NR2E3 ag-1: 2; SMARCA2 act: 4; JMJD2C inh: -13; NR2E3 ag-2: -44; DAX1 conf: 6.1*; SF1 mutant ctr: 2

Results for C=CCOc1c(Br)cc(CNc2ccc(NC(=O)CCC)cc2)cc1OCC ?
DAX1 inh-1: 0; DAX1 inh-2: -1; NR2E3 ag-1: 3; SMARCA2 act: -1; JMJD2C inh: -7; NR2E3 ag-2: 2

How did COc1ccc2cc(-c3cc(C(=O)O)c4ccccc4n3)ccc2c1 do in these assays?
DAX1 inh-1: 5.2*; DAX1 inh-2: -4; NR2E3 ag-1: 0; SMARCA2 act: 3; JMJD2C inh: -15; NR2E3 ag-2: -97; DAX1 conf: 11*; SF1 mutant ctr: 3.2*

Results for CCc1ccc(C2C3=C(CCCC3=O)OC3=C2C(=O)CCC3)cc1 ?
DAX1 inh-1: 0; DAX1 inh-2: -1; NR2E3 ag-1: 1; SMARCA2 act: -1; JMJD2C inh: -1; NR2E3 ag-2: -7
